In series [1] the target is Histone deacetylase 2 (Homo sapiens, UniProt Q92769). Briefly: Inhibition of full length human recombinant C-terminal GST-tagged HDAC2 (1 to 488 residues) expressed in insect cells preincubated with enzyme followed by fluorogenic Arg-His-Lys-Lys(Ac)-AMC substrate addition measured after 2 hrs by fluorescence assay.
Series [2] deals with Histone deacetylase 8 (Homo sapiens, UniProt Q9BY41). Briefly: Inhibition of human recombinant C-terminal His-tagged HDAC8 (1 to 377 residues) expressed in insect cells preincubated with enzyme followed by fluorogenic Arg-His-Lys(Ac)-Lys(Ac)-AMC substrate addition measured after 2 hrs by fluorescence assay. In short, it runs like this:
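HDAC8 in 50 mM Tris-HCl pH 8.0, 137 mM NaCl, 2.7 mM KCl, 1 mM MgCl2 was pre-incubated with compound from DMSO. 50 µM Arg-His-Lys(Ac)-Lys(Ac) substrate was added and the reaction ran 2 h at 30 °C. Trichostatin A developer stopped it, with fluorescence read at Ex/Em 360/460 nm. IC50 from a 10-dose curve.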

In series [3] the target is Histone deacetylase 9 (Homo sapiens) (UniProt Q9UKV0). Briefly: Inhibition of HDAC9 (unknown origin) at 10 uM preincubated with enzyme followed by acetyl-Lys(trifluoroacetyl)-AMC substrate addition measured after 2 hrs by fluorescence assay relative to control. In short, it runs like this: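 Fluorogenic HDAC assay in 50 mM Tris-HCl pH 8.0, 137 mM NaCl, 2.7 mM KCl, 1 mM MgCl2. Enzyme pre-incubated with compound delivered in DMSO. Substrate then added: Arg-His-Lys(Ac) at 50 μM for most isoforms, or acetyl-Lys(trifluoroacetyl)-AMC for class IIa. Incubated 2 h at 30 °C, stopped with developer plus trichostatin A, read at Ex/Em 360/460 nm at endpoint. IC50 from 10-dose curves.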

In series [4] the target is T1, Phosphatidylinositol 4,5-bisphosphate 3-kinase catalytic subunit gamma isoform (Homo sapiens, UniProt P48736). Briefly: Inhibition of human PI3Kgamma (S144 to A1102 residues) expressed in mammalian expression system assessed as residual activity at 100 nM by KINOMEScan assay relative to control. In short, it runs like this: (§1)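 DiscoveRx competition-binding panel of 97 kinases, measuring binding to the kinase ATP site rather than catalytic turnover. The test compound was run at a single 100 nM concentration. Results are given as % of control binding.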
Target sequence in this assay (P48736 whole entry, looked up, the tested form may be a part, canonical isoform): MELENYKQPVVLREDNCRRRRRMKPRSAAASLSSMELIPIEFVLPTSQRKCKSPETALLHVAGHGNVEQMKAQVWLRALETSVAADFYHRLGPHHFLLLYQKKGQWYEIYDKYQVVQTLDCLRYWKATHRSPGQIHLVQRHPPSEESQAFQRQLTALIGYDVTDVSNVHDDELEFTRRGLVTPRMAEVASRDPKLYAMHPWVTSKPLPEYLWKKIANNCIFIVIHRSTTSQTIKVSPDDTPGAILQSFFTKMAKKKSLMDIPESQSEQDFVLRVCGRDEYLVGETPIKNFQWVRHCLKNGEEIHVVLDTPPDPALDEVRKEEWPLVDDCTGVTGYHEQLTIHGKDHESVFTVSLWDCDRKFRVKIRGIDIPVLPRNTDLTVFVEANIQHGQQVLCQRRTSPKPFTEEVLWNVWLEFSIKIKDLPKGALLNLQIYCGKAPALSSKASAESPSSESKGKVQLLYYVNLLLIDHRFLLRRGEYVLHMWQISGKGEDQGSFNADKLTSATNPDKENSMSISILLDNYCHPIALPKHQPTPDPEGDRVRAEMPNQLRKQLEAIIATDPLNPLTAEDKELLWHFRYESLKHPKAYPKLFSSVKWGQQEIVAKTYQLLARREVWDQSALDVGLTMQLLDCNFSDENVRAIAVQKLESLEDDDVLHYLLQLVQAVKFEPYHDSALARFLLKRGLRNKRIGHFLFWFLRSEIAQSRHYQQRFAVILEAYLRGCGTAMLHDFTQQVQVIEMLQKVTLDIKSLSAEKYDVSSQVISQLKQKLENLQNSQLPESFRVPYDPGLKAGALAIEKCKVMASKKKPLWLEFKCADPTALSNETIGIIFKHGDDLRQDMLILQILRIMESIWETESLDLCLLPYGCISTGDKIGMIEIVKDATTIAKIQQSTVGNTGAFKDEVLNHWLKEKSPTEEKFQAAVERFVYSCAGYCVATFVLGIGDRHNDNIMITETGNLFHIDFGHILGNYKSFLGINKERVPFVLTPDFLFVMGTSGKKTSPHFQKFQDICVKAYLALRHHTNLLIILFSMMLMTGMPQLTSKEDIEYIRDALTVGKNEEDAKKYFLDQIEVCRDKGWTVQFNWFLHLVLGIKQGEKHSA

Series [5] has as its target Mitogen-activated protein kinase 10 (Homo sapiens, UniProt P53779). The series is described as follows: Inhibition of human MAPK10 (V28 to Q422 residues) expressed in mammalian expression system assessed as residual activity at 100 nM by KINOMEScan assay relative to control. In short, it runs like this:
as §1

A short description of series [6]: Antiproliferative activity against human MDA-MB-231 cells after 72 hrs by MTT assay. Particulars: MDA-MB-231, 72 h. The format is functional, cell-based. For orientation: Formazan colour is commonly taken as a measure of viable cells.
Series [7] is described as follows: Antiproliferative activity against human HCT116 cells after 72 hrs by MTT assay. In kind it is functional, cell-based. As to conditions: HCT-116, 72 h. Put shortly: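 MTT viability after 72 h exposure. Cells seeded at 2500/well and left 24 h before compound addition; DMSO at 0.5% v/v final. MTT added in FBS-free medium for 3 h at 37 °C, formazan dissolved in DMSO, absorbance read at 570 nm. IC50 from a sigmoidal fit of % viability vs log concentration; triplicates on separate occasions using two different stock solutions.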

A short description of series [8]: Antiproliferative activity against human PC3 cells after 72 hrs by MTT assay. The format is functional, cell-based. As to conditions: PC-3, 72 h.
Series [9] deals with T1, Phosphatidylinositol 4,5-bisphosphate 3-kinase catalytic subunit gamma isoform. Briefly: Inhibition of human PI3Kgamma (S144 to A1102 residues) expressed in mammalian expression system by KINOMEScan assay.
Target sequence in this assay (P48736 whole entry, the tested form may be a part, canonical isoform): as the sequence (P48736 whole entry, looked up, the tested form may be a part, canonical isoform) above
The nature of series [10]: Antiproliferative activity against human HL60 cells. In kind it is functional, cell-based. Particulars: HL-60.
Series [11] in a line: Antiproliferative activity against human MOLM14 cells harboring FLT3-ITD mutant after 48 hrs by CellTiter-Glo assay. The format is functional, cell-based. As to conditions: MOLM-14, 48 h.
A short description of series [12]: Antiproliferative activity against human KHYG cells after 48 hrs by CellTiter-Glo assay. In kind it is functional, cell-based. (Cellular ATP, detected with luciferase, serves as a proxy for viable cell number.)
A short description of series [13]: Antiproliferative activity against mouse TAMH cells after 24 hrs by CellTiter-Glo assay. The format is ADME, cell-based.
Series [14] can be described thus: Therapeutic index, ratio of IC50 for mouse TAMH cells to IC50 for human cancer cells. Particulars: cancer cell lines.
Series [15] concerns the target Tyrosine-protein kinase JAK2 (Homo sapiens, UniProt O60674). The series is described as follows: Inhibition of JAK2 in IL-6-stimulated human MOLM14 cells assessed as suppression of STAT3 phosphorylation at TY705 residue at 1.5 uM pretreated for 3 hrs followed by IL-6 stimulation by immunoblot method. The format is cell-based. As to conditions: MOLM-14. In short, it runs like this: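 Cells (at least 3x10^6 per condition; KMS-12-BM or MOLM-14) pretreated with compound for 3 h, then stimulated with IL-6 10 ng/mL for 15 min. Cells lysed, equal protein run on SDS-PAGE and transferred to PVDF. Immunoblotted for p-STAT3 (Tyr705), with membranes re-probed for total STAT3. Reference JAK2 inhibitor control at 2 µM (KMS-12-BM) or 0.1 µM (MOLM-14).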
Background: In western blotting, separated proteins are transferred to a membrane and probed.

For series [16], the system named is MOLM-14. Briefly: Induction of apoptosis in human MOLM14 cells assessed as early apoptotic cells at 0.75 uM after 48 hrs by Annexin-V FITC/propidium iodide staining based flow cytometry (reference value: 3.6 to 3.7%). The format is functional. In short, it runs like this: (§2)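 MOLM-14 cells treated 48 h at the stated concentrations; doxorubicin as positive control. Stained with Annexin V-FITC and propidium iodide and analysed by flow cytometry (at least 10,000 events). Gated quadrants: Annexin V−/PI− viable, Annexin V+/PI− early apoptotic, Annexin V+/PI+ late apoptotic.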

Series [17] concerns MOLM-14. Briefly: Induction of apoptosis in human MOLM14 cells assessed as late apoptotic cells at 0.75 uM after 48 hrs by Annexin-V FITC/propidium iodide staining based flow cytometry (reference value: 2.1 to 2.2%). The format is functional. In short, it runs like this: as §2
The subject of series [18] is MOLM-14. The series is described as follows: Induction of apoptosis in human MOLM14 cells assessed as early apoptotic cells at 1.5 uM after 48 hrs by Annexin-V FITC/propidium iodide staining based flow cytometry (reference value: 3.6 to 3.7%). The format is functional.
Series [19] concerns MOLM-14. The series is described as follows: Induction of apoptosis in human MOLM14 cells assessed as late apoptotic cells at 1.5 uM after 48 hrs by Annexin-V FITC/propidium iodide staining based flow cytometry (reference value: 2.1 to 2.2%). In kind it is functional.
Series [20] deals with Tyrosine-protein kinase JAK2 (Homo sapiens), O60674 [V617F]. The series is described as follows: Inhibition of JAK2 V617F mutant in HEL 92.1.7 cells assessed as decrease in STAT5 phosphorylation at antiproliferative IC50 after 1 hr by immunoblot method. In kind it is cell-based. Put shortly: (§3)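 HEL92.1.7 cells seeded at 5x10^5/mL and treated 1 h at 0, 0.1, 0.5 and 1 μM. Lysed in RIPA with phosphatase/protease inhibitors, run on 10% SDS-PAGE and blotted to PVDF. Probed for acetyl-tubulin, acetyl-H3 (Lys9/Lys14), p-JAK2 (Y1007/1008) and p-STAT5 (Tyr694); membranes re-probed for tubulin, H3, JAK2 and STAT5. Quantified by densitometry.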

The test system is the same in series [21]. The series is described as follows: Induction of JAK2 V617F mutant phosphorylation at Y1007/8 residues in HEL 92.1.7 cells at 0.1 to 1 uM after 1 hr by immunoblot method. In kind it is cell-based. In short, it runs like this:
as §3

Activity calls are given as the source filed them. The calls are words filed in the database; no cut-off is given here.

Sequence of Tyrosine-protein kinase JAK2 (Homo sapiens), O60674 [V617F] (O60674 whole entry V617F): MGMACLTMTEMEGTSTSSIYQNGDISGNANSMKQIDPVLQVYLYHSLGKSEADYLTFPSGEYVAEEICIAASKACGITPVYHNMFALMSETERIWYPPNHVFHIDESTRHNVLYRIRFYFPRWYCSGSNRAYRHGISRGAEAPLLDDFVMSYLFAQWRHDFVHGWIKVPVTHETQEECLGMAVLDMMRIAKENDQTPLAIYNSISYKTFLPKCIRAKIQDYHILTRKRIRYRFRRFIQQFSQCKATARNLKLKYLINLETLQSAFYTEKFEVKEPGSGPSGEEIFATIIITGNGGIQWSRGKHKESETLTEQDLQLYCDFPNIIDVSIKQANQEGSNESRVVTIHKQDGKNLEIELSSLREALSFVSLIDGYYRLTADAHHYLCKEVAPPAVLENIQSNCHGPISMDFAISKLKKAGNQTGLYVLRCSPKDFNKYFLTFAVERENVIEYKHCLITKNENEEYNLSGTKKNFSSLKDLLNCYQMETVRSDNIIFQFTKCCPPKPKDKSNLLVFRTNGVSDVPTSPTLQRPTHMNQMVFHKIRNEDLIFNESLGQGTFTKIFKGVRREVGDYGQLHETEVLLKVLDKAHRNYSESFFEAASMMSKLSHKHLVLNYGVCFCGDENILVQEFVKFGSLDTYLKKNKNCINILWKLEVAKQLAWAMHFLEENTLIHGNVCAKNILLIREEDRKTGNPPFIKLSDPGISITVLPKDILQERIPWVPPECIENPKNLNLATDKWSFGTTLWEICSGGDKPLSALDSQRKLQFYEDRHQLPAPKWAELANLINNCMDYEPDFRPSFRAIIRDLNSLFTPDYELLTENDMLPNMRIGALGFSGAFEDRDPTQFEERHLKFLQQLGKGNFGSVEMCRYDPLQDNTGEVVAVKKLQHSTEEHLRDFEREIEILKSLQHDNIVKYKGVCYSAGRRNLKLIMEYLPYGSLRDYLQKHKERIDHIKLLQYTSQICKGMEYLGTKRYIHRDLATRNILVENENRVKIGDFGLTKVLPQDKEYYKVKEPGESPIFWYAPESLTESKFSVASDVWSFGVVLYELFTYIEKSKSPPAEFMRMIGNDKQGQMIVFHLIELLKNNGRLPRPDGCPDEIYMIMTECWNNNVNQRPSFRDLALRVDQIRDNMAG
Sequence of Histone deacetylase 2 (Q92769 whole entry, the tested form may be a part): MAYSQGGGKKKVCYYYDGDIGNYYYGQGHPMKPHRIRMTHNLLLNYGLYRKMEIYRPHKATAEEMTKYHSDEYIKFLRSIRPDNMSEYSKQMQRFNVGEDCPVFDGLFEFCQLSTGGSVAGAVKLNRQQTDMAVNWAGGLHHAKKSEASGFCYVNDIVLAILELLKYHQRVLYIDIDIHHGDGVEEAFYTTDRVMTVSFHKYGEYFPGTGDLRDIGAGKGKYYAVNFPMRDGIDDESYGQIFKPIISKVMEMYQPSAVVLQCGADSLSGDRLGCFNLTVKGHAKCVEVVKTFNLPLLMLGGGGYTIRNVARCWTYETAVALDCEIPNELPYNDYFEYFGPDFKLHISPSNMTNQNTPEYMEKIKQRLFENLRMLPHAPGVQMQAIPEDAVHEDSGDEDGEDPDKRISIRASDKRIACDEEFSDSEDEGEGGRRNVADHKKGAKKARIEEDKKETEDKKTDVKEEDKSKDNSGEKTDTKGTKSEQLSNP
Sequence of Histone deacetylase 9 (Homo sapiens) (Q9UKV0 whole entry, canonical isoform): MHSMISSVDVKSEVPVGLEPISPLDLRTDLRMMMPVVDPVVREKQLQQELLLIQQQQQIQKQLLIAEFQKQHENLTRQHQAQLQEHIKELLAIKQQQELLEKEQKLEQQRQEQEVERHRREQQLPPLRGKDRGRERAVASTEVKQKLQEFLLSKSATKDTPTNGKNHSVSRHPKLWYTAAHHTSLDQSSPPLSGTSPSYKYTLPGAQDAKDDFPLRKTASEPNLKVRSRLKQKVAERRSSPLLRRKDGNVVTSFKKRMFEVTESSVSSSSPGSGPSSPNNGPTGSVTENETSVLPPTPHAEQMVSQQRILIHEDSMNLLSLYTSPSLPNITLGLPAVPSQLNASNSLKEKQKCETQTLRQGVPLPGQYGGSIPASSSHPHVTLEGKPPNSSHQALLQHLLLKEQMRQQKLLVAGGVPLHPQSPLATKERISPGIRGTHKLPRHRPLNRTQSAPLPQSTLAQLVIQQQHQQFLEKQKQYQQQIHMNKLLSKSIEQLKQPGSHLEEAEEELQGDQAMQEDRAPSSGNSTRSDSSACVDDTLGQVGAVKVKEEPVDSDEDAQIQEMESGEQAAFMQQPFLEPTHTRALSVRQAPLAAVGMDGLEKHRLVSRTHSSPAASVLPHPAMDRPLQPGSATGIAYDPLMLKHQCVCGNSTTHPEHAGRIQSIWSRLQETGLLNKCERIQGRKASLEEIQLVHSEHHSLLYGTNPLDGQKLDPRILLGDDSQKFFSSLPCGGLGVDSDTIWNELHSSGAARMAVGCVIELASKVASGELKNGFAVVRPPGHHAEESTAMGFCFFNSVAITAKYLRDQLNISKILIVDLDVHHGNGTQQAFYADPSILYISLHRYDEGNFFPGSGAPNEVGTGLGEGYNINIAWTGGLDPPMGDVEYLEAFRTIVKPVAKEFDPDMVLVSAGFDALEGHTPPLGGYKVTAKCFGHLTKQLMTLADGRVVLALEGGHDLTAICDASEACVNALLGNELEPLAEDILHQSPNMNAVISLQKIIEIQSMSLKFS
Sequence of Histone deacetylase 8 (Q9BY41 whole entry, the tested form may be a part): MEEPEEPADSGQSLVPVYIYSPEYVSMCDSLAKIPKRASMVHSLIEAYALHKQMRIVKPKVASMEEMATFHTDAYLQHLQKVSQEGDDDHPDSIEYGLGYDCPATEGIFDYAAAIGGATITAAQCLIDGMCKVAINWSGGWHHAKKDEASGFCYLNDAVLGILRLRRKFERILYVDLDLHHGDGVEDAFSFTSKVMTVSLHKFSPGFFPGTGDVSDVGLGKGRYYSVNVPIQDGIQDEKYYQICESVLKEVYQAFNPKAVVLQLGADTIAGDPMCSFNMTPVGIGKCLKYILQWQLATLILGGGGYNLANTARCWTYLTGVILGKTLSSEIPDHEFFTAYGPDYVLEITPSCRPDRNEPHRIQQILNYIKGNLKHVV
Sequence of Tyrosine-protein kinase JAK2 (O60674 whole entry): as the sequence (O60674 whole entry V617F) above, with F617V counted along it
Sequence of Mitogen-activated protein kinase 10 (P53779 whole entry, the tested form may be a part): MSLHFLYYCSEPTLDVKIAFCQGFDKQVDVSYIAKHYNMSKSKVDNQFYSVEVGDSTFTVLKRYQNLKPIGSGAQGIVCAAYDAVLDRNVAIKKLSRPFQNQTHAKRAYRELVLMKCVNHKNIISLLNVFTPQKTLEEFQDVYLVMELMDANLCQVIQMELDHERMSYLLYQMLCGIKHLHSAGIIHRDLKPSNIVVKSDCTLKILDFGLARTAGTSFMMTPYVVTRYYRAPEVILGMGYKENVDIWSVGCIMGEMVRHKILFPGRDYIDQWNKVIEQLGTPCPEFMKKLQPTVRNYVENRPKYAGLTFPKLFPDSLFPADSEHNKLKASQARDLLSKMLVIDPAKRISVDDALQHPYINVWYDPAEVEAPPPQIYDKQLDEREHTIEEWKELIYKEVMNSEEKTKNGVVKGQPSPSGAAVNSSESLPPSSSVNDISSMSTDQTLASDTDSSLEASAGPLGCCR

What is called IC50 is the concentration at which inhibition is half-maximal. A word on the inhibition: it is the percentage by which the read-out fell short of the control. As to `O=C(CCCCCCOc1ccc2cc1COC/C=C/COCc1cccc(c1)-c1ccnc(n1)N2)NO`, the IC50 was 49 nM in [1]; 740 nM in series [2]; 1430 nM in series [6]; 2230 nM in series [7]; 1700 nM in [8]; 10 to 1000 nM in [9]. In addition, the half-inhibitory concentration (IC50) was 4 µM in series [10], 1140 nM in [11], 1090 nM in series [12] and 9.57 µM in series [13]. Further, in series [3], the inhibition came to 14%. In addition, the Activity in series [4] was 5.7%; in [5], 29%; in series [16], 13.3%; in [17] it was 5%; in [18], 12.7%; in [19], 13%. Moreover, the selectivity ratio in series [14] turned out to be 8.7. Also, the inhibition result in series [15] and in series [20] was “Active” each time. The outcome in series [21] was Active.

The record behind these values is ChEMBL document CHEMBL3877241 (J Med Chem, 2016).
